pIC50: −log10 of the molar value. Calls of active or inactive are those of the source. The rule behind the calls is not given here.
What was measured:
A549 [1] = test: Cell cycle arrest in human A549 cells assessed as accumulation at S phase at cytotoxic IC50 after 24 hrs by propidium iodide staining based flow cytometry (reference value: 32.37 +/- 1.23%); format: functional
A549 [2] = test: Cell cycle arrest in human A549 cells assessed as accumulation at G0/G1 phase at cytotoxic IC50 after 24 hrs by propidium iodide staining based flow cytometry (reference value: 46.39 +/- 1.75%); format: functional
A549 [3] = test: Cell cycle arrest in human A549 cells assessed as accumulation at G2/M phase at cytotoxic IC50 after 24 hrs by propidium iodide staining based flow cytometry (reference value: 20.95 +/- 0.8%); format: functional
A549 [4] = test: Induction of DNA damage in human A549 cells assessed as increase in gamma-H2AX level at 2 uM after 2 hrs by immunoblot analysis; format: functional, cell-based
Procedure, shortened: (§1)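 A549 cells were treated for 2 h with DMSO as diluent. Total cell lysates were run on 12% SDS-PAGE and transferred to PVDF. Membranes were blocked in PBST with 5% BSA and immunoblotted for γ-H2AX and pS345 CHK1, with HRP secondary detection.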

A549 [5] = test: Induction of DNA damage in human A549 cells assessed as gamma-H2AX foci formation at 2 uM after 2 hrs by DAPI staining based immunofluorescence assay; format: functional, cell-based
Procedure, shortened: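 A549 cells were treated for 2 h with DMSO as diluent, then fixed. Cells were immunostained with a mouse monoclonal anti-γ-H2AX antibody, with DAPI as DNA counterstain, and γ-H2AX foci were scored by immunofluorescence.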

A549 [6] = test: Induction of DNA damage in human A549 cells assessed as increase in CHK1 phosphorylation level at 2 uM after 2 hrs by immunoblot analysis; format: functional, cell-based; procedure, shortened: as §1
A549 [7] = test: Cell cycle arrest in human A549 cells assessed as accumulation at S phase at 0.1 uM after 24 hrs by propidium iodide staining based flow cytometry (reference value: 32.37 +/- 1.23%); format: functional
A549 [8] = test: Cell cycle arrest in human A549 cells assessed as accumulation at G2/M phase at 0.1 uM after 24 hrs by propidium iodide staining based flow cytometry (reference value: 20.95 +/- 0.8%); format: functional
A549 [9] = test: Cell cycle arrest in human A549 cells assessed as accumulation at G0/G1 phase at 0.1 uM after 24 hrs by propidium iodide staining based flow cytometry (reference value: 46.39 +/- 1.75%); format: functional
A549 [10] = test: Antiproliferative activity against human A549 cells after 72 hrs by MTS assay; format: functional, cell-based; details: A549, 72 h
Procedure, shortened: (§2)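 MTS read-out (CellTiter 96 AQueous One) of proliferation in A549 or HCT-116 cells grown in DMEM with 10% FBS at 37 °C, 5% CO2. Taxol-resistant A549 cells were exposed for 72 h. Compounds were screened at 30 μM versus vehicle, with ≥50% inhibition counted active. Actives were then tested over a concentration range for IC50. Triplicate wells, three independent experiments, mean ± SD.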

Sus scrofa [11] = species on record: Sus scrofa; test: Inhibition of porcine tubulin polymerization after 60 mins by spectrometric method
Procedure, shortened: (§3)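 Purified tubulin was incubated at 37 °C with compound at 5, 10 or 20 μM, with DMSO as vehicle. Polymerization was followed as the rise in absorbance at 340 nm over 60 min. Taxol (10 μM) and nocodazole (10 μM) served as controls. Three independent experiments were run.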

A549 [12] = test: Activation of spindle assembly checkpoint in human A549 cells assessed as increase in histone H3 phosphorylation at Ser10 residue at cytotoxic IC50 after 12 to 24 hrs by immunoblot analysis; format: functional, cell-based
A549 [13] = test: Cytotoxicity against human A549 cells at 30 uM by MTS assay relative to control; format: functional; procedure, shortened: as §2
A549 [14] = test: Cell cycle arrest in human A549 cells assessed as accumulation at G2/M phase after 24 hrs by propidium iodide staining based flow cytometry; format: functional
A549 [15] = test: Cell cycle arrest in human A549 cells assessed as accumulation at G0/G1 phase at 1.5 times cytotoxic IC50 after 24 hrs by propidium iodide staining based flow cytometry (reference value: 46.39 +/- 1.75%); format: functional
MCF7 = test: Cytotoxicity against human MCF7 cells at 30 uM by MTS assay; format: functional, cell-based
A549 [16] = test: Cytotoxicity against human A549 cells by MTS assay; format: functional, cell-based; procedure, shortened: as §2
A549 [17] = test: Induction of DNA damage in human A549 cells assessed as increase in gamma-H2AX level after 12 hrs by immunoblot analysis; format: functional, cell-based
Procedure, shortened: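 A549 cells treated for 12 h, with DMSO as diluent; camptothecin at 2 μM for 2 h served as positive control. Total cell lysates were immunoblotted for γ-H2AX (Ser139 phosphorylated H2AX) and pS345 CHK1. Immunofluorescence for γ-H2AX foci with DAPI counterstain was run in parallel.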

A549 [18] = test: Cell cycle arrest in human A549 cells assessed as accumulation at G2/M phase at 1.5 times cytotoxic IC50 after 24 hrs by propidium iodide staining based flow cytometry (reference value: 20.95 +/- 0.8%); format: functional
A549 [19] = test: Activation of spindle assembly checkpoint in human A549 cells assessed as mitotic index by measuring cells positive for histone H3 phosphorylation at Ser10 residue at cytotoxic IC50 after 16 hrs by FITC staining based immunofluorescence assay (reference value: 3.23 +/- 0.15); format: functional
A549 [20] = test: Activation of spindle assembly checkpoint in human A549 cells assessed as mitotic index by measuring cells positive for histone H3 phosphorylation at Ser10 residue at cytotoxic IC50 after 2 hrs by FITC staining based immunofluorescence assay (reference value: 2.67 +/- 0.21); format: functional
A549 [21] = test: Activation of spindle assembly checkpoint in human A549 cells assessed as cells positive for histone H3 phosphorylation at Ser10 residue by measuring mitotic cell population at cytotoxic IC50 after 2 hrs by propidium iodide staining based flow cytometry (reference value: 6.9%); format: functional
A549 [22] = test: Cell cycle arrest in human A549 cells assessed as accumulation at G2/M phase at 0.5 times cytotoxic IC50 after 24 hrs by propidium iodide staining based flow cytometry (reference value: 20.95 +/- 0.8%); format: functional
HeLa = test: Cytotoxicity against human HeLa cells at 30 uM by MTS assay; format: functional, cell-based
A549 [23] = test: Activation of spindle assembly checkpoint in human A549 cells assessed as increase in BubR1 phosphorylation at cytotoxic IC50 after 6 to 24 hrs by immunoblot analysis; format: functional, cell-based
HCT-116 [24] = test: Cytotoxicity against human HCT116 cells at 30 uM by MTS assay relative to control; format: functional; procedure, shortened: as §2
A549 [25] = test: Cell cycle arrest in human A549 cells assessed as accumulation at S phase at 1.5 times cytotoxic IC50 after 24 hrs by propidium iodide staining based flow cytometry (reference value: 32.37 +/- 1.23%); format: functional
A549 [26] = test: Cell cycle arrest in human A549 cells assessed as accumulation at G0/G1 phase at 0.5 times cytotoxic IC50 after 24 hrs by propidium iodide staining based flow cytometry (reference value: 46.39 +/- 1.75%); format: functional
A549 [27] = test: Induction of DNA damage in human A549 cells assessed as gamma-H2AX foci formation after 12 hrs by DAPI staining based immunofluorescence assay; format: functional, cell-based
Procedure, shortened: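 A549 cells treated 12 h, with camptothecin (2 μM, 2 h) and DMSO as comparators. Cells fixed and immunostained with mouse monoclonal anti-γ-H2AX, nuclei counterstained with DAPI, foci examined by immunofluorescence.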

HCT-116 [28] = test: Cytotoxicity against human HCT116 cells by MTS assay; format: functional, cell-based; procedure, shortened: as §2
A549 [29] = test: Activation of spindle assembly checkpoint in human A549 cells assessed as cells positive for histone H3 phosphorylation at Ser10 residue by measuring mitotic cell population at cytotoxic IC50 after 16 hrs by propidium iodide staining based flow cytometry (reference value: 6.9%); format: functional
A549 [30] = test: Cell cycle arrest in human A549 cells assessed as accumulation at S phase at 0.5 times cytotoxic IC50 after 24 hrs by propidium iodide staining based flow cytometry (reference value: 32.37 +/- 1.23%); format: functional
MDA-MB-231 = test: Cytotoxicity against human MDA-MB-231 cells at 30 uM by MTS assay; format: functional, cell-based
A549 [31] = test: Activation of spindle assembly checkpoint in human A549 cells assessed as mitotic index by measuring cells positive for histone H3 phosphorylation at Ser10 residue at cytotoxic IC50 after 4 hrs by FITC staining based immunofluorescence assay (reference value: 3.3 +/- 0.17); format: functional
A549 [32] = test: Activation of spindle assembly checkpoint in human A549 cells assessed as cells positive for histone H3 phosphorylation at Ser10 residue by measuring mitotic cell population at cytotoxic IC50 after 4 hrs by propidium iodide staining based flow cytometry (reference value: 6.9%); format: functional
A549 [33] = test: Activation of spindle assembly checkpoint in human A549 cells assessed as mitotic index by measuring cells positive for histone H3 phosphorylation at Ser10 residue at cytotoxic IC50 after 8 hrs by FITC staining based immunofluorescence assay (reference value: 3.17 +/- 0.15); format: functional
A549 [34] = test: Activation of spindle assembly checkpoint in human A549 cells assessed as cells positive for histone H3 phosphorylation at Ser10 residue by measuring mitotic cell population at cytotoxic IC50 after 8 hrs by propidium iodide staining based flow cytometry (reference value: 6.9%); format: functional
A549 [35] = test: Induction of DNA damage in human A549 cells assessed as increase in CHK1 phosphorylation level after 12 hrs by immunoblot analysis; format: functional, cell-based
Procedure, shortened: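 A549 cells treated 12 h, with camptothecin (2 μM, 2 h) and DMSO as comparators. Total lysates immunoblotted for γ-H2AX and pS345 CHK1.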

HT-29 = test: Cytotoxicity against human HT-29 cells at 30 uM by MTS assay; format: functional, cell-based
A549 [36] = test: Activation of spindle assembly checkpoint in human A549 cells assessed as mitotic index by measuring cells positive for histone H3 phosphorylation at Ser10 residue at 340 nM after 16 hrs by FITC staining based immunofluorescence assay (reference value: 3.23 +/- 0.15); format: functional
A549 [37] = test: Activation of spindle assembly checkpoint in human A549 cells assessed as mitotic index by measuring cells positive for histone H3 phosphorylation at Ser10 residue at 340 nM after 4 hrs by FITC staining based immunofluorescence assay (reference value: 3.3 +/- 0.17); format: functional
A549 [38] = test: Activation of spindle assembly checkpoint in human A549 cells assessed as mitotic index by measuring cells positive for histone H3 phosphorylation at Ser10 residue at 340 nM after 8 hrs by FITC staining based immunofluorescence assay (reference value: 3.17 +/- 0.15); format: functional
A549 [39] = test: Activation of spindle assembly checkpoint in human A549 cells assessed as mitotic index by measuring cells positive for histone H3 phosphorylation at Ser10 residue at 340 nM after 2 hrs by FITC staining based immunofluorescence assay (reference value: 2.67 +/- 0.21); format: functional
Sus scrofa [40] = species on record: Sus scrofa; test: Inhibition of porcine tubulin polymerization at 10 uM after 60 mins by spectrometric method; procedure, shortened: as §3

O=c1[nH]cc(F)c(=O)[nH]1 [FLUOROURACIL]
Activity (A549 [1]): 59.27% | Activity (A549 [2]): 29.61% | Activity (A549 [3]): 8.9%

CC[C@@]1(O)C(=O)OCc2c1cc1n(c2=O)Cc2cc3ccccc3nc2-1
Activity (A549 [4]): Active | Activity (A549 [5]): Active | Activity (A549 [6]): Active

CC(=O)O[C@H]1C(=O)[C@@]2(C)[C@H]([C@H](OC(=O)c3ccccc3)[C@]3(O)C[C@H](OC(=O)[C@H](O)[C@@H](NC(=O)c4ccccc4)c4ccccc4)C(C)=C1C3(C)C)[C@]1(OC(C)=O)CO[C@@H]1C[C@@H]2O [PACLITAXEL]
Activity (A549 [7]): 24.56% | Activity (A549 [8]): 74.17% | Activity (A549 [9]): 5.86% | pIC50 (A549 [10]): < 4.52

Cc1cc2c(=O)[nH]c(CSC(=S)NCc3ccc(C#N)cc3)nc2s1
inhibition (Sus scrofa [11]): Dose-dependent effect | Activity (A549 [12]): Active | Activity (A549 [13]): >=50% | Activity (A549 [1]): 19.85% | Activity (A549 [14]): Dose-dependent effect | Activity (A549 [15]): 17% | Activity (MCF7): inactive | pIC50 (A549 [16]): 5.32 | Activity (A549 [17]): inactive | Activity (A549 [18]): 61.89% | Activity_index (A549 [19]): 19.17 | Activity_index (A549 [20]): 6.63 | Activity (A549 [21]): 6.9% | Activity (A549 [22]): 23.59% | Activity (HeLa): inactive | Activity (A549 [2]): 24.24% | Activity (A549 [23]): Active | Activity (HCT-116 [24]): >=50% | Activity (A549 [25]): 18.45% | Activity (A549 [26]): 43.91% | Activity (A549 [27]): inactive | pIC50 (A549 [10]): 5.14 | pIC50 (HCT-116 [28]): 4.65 | Activity (A549 [29]): 19.5% | Activity (A549 [30]): 30.89% | Activity (MDA-MB-231): inactive | Activity (A549 [3]): 55.74% | Activity_index (A549 [31]): 9.67 | Activity (A549 [32]): 10.2% | Activity_index (A549 [33]): 15.6 | Activity (A549 [34]): 13.7% | Activity (A549 [35]): inactive | Activity (HT-29): inactive

COC(=O)Nc1nc2cc(C(=O)c3cccs3)ccc2[nH]1 [NOCODAZOLE]
Activity_index (A549 [36]): 57.93 | Activity_index (A549 [37]): 14.57 | Activity_index (A549 [38]): 28.57 | Activity_index (A549 [39]): 9.83 | inhibition (Sus scrofa [40]): Active

— ChEMBL document CHEMBL4152279, “Synthesis, cytotoxic evaluation and target identification of thieno[2,3-d]pyrimidine derivatives with a dithiocarbamate side chain at C2 position” (Eur J Med Chem, 2018)
